Experimental data from ChEMBL document CHEMBL5712078, “BRD9 Inhibition, Alone or in Combination with Cytostatic Compounds as a Therapeutic Approach in Rhabdoid Tumors” (Int J Mol Sci, 2017).
Calls of active or inactive are those of the source. The rule behind the calls is not given here.

Columns and labels:
CHLA-266 [1] = assay: Induction of apoptosis in human CHLA-266 cells assessed as necrotic cells at 10 uM incubated for 72 hrs by flow cytometry analysis (Rvb= 5.0+/-0.3 %)
G-401 [2] = assay: Anti-proliferative activity against human G-401 cells assessed as inhibition cell growth incubated for 72 hrs in presence of carboplatin by MTT-based Chou-Talalay method; type: functional; settings: G-401, 72 h
How it was run: (§1)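 Combination MTT assay. I-BRD9 and carboplatin, doxorubicin or vincristine were given together at a fixed 10:1 ratio, with cytostatics 0.0001–10 µM final, added 24 h after seeding. MTT read-out at 570/630 nm after 3 h formazan solubilisation. Combination index from the Chou–Talalay median-effect method: CI <1 synergism, CI >1 antagonism. n ≥3.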

CHLA-266 [3] = assay: Anti-proliferative activity against human CHLA-266 cells assessed as cell viability incubated for 144 hrs by MTT assay; type: functional, cell-based; settings: CHLA-266, 144 h
How it was run: (§2)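 MTT proliferation assay. Cells were seeded at 3000 (BT16, KD, G401) or 5000 (BT12, Chla266) cells per well and drug was added after 24 h, final 0.001–100 µM. Read at 72 or 144 h; 144 h wells got fresh medium and drug on day 3. MTT for 3 h, formazan dissolved in isopropanol/0.04 N HCl, absorbance at 570/630 nm. Technical triplicates, ≥3 independent runs, IC50 derived.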

G-401 [4] = assay: Induction of apoptosis in human G-401 cells assessed as necrotic cells incubated for 72 hrs by flow cytometry analysis; type: functional, cell-based; settings: dose 5-20 µM
How it was run: (§3)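 Annexin V/PI flow assay. G401 at 10,000 cells/mL and BT12 or Chla266 at 30,000 cells/mL were seeded in 12-well plates. Next day medium was replaced with medium holding I-BRD9 or BI-9564 at 0, 5, 10 or 20 µM final for 72 h. Cells were washed in PBS, stained with FITC-Annexin V and propidium iodide for 15 min in the dark at room temperature, then read by flow cytometry. Percentage of dead cells, n ≥3, mean ± SD, one-way ANOVA versus control.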

BT-12 [5] = assay: Induction of apoptosis in human BT-12 cells assessed as necrotic cells at 10 uM incubated for 72 hrs by flow cytometry analysis (reference value: 9.1+/-2.8 %); type: functional
How it was run: as §3

G-401 [6] = assay: Synergistic cytotoxicity against human G-401 cells assessed as combination index incubated for 72 hrs in presence of doxorubicin by MTT-based Chou-Talalay method; type: functional
How it was run: (§4)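 MTT combination assay. BT12 in IMDM/20% FBS at 5000 cells/well; G401 in DMEM/10% FBS. Drugs added 24 h after seeding, with I-BRD9 and cytostatic at a fixed 10:1 ratio (final ranges 0.001–100 µM and 0.0001–10 µM). After 72 h: MTT for 3 h, dissolved in isopropanol/0.04 N HCl, read at 570/630 nm. Technical triplicates, ≥3 independent runs; combination index by Chou–Talalay median-effect analysis.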

BT-12 [7] = assay: Induction of cell cycle arrest in human BT-12 cells assessed as accumulation of cells at G1 phase incubated for 72 hrs by flow cytometry analysis; type: functional, cell-based; settings: dose 5-20 µM
How it was run: (§5)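 Cell cycle. Seeding and 72 h treatment as for the apoptosis assay, with I-BRD9 or BI-9564 at 0, 5, 10 or 20 µM final. A 100 µL cell suspension was stained with DAPI and read by flow cytometry. Percentage of cells in G1, n ≥3, mean ± SD, one-way ANOVA versus control.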

BT-12 [8] = assay: Anti-proliferative activity against human BT-12 cells assessed as inhibition cell growth incubated for 72 hrs in presence of doxorubicin by MTT-based Chou-Talalay method; type: functional; settings: BT-12, 72 h
How it was run: as §1

BT-12 [9] = assay: Anti-proliferative activity against human BT-12 cells assessed as inhibition cell growth incubated for 72 hrs in presence of carboplatin by MTT-based Chou-Talalay method; type: functional; settings: BT-12, 72 h
How it was run: as §1

CHLA-266 [10] = assay: Induction of cell cycle arrest in human CHLA-266 cells assessed as accumulation of cells at G1 phase at 20 uM incubated for 72 hrs by flow cytometry analysis (reference value: 74.2+/-3.6%); type: functional
How it was run: as §5

BT-12 [11] = assay: Synergistic cytotoxicity against human BT-12 cells assessed as combination index incubated for 72 hrs in presence of vincristine by MTT-based Chou-Talalay method; type: functional
How it was run: as §4

CHLA-266 [12] = assay: Induction of cell cycle arrest in human CHLA-266 cells assessed as accumulation of cells at G1 phase at 5 uM incubated for 72 hrs by flow cytometry analysis (reference value: 74.2+/-3.6%); type: functional
How it was run: as §5

G-401 [13] = assay: Induction of cell cycle arrest in human G-401 cells assessed as accumulation of cells at G1 phase at 20 uM incubated for 72 hrs by flow cytometry analysis (reference value: 51.7+/-2%); type: functional
How it was run: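 72 h DAPI flow-cytometry cell-cycle assay. Chla266 in IMDM/20% FBS seeded at 30,000 cells/mL; G401 in DMEM/10% FBS at 10,000 cells/mL; 1 mL/well, 37 °C, 5% CO2. Next day the medium was replaced with inhibitor at final 0, 5, 10 or 20 µM. Cells were harvested, PBS-washed, and the G1 percentage was read. n ≥ 3, mean ± SD, one-way ANOVA vs control.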

BT-12 [14] = assay: Synergistic cytotoxicity against human BT-12 cells assessed as combination index incubated for 72 hrs in presence of doxorubicin by MTT-based Chou-Talalay method; type: functional
How it was run: as §4

CHLA-266 [15] = assay: Anti-proliferative activity against human CHLA-266 cells assessed as cell viability incubated for 72 hrs by MTT assay; type: functional, cell-based; settings: CHLA-266, 72 h
How it was run: as §2

G-401 [16] = assay: Anti-proliferative activity against human G-401 cells assessed as cell viability incubated for 72 hrs by MTT assay; type: functional, cell-based; settings: G-401, 72 h
How it was run: as §2

CHLA-266 [17] = assay: Induction of apoptosis in human CHLA-266 cells assessed as necrotic cells at 5 uM incubated for 72 hrs by flow cytometry analysis (Rvb= 5.0+/-0.3 %)
BT-12 [18] = assay: Anti-proliferative activity against human BT-12 cells assessed as cell viability incubated for 144 hrs by MTT assay; type: functional, cell-based; settings: BT-12, 144 h
How it was run: as §2

CHLA-266 [19] = assay: Induction of apoptosis in human CHLA-266 cells assessed as necrotic cells at 20 uM incubated for 72 hrs by flow cytometry analysis (Rvb= 5.0+/-0.3 %)
G-401 [20] = assay: Induction of apoptosis in human G-401 cells assessed as necrotic cells at 5 uM incubated for 72 hrs by flow cytometry analysis (Rvb= 5.7+/-1.9 %); type: functional
How it was run: as §3

CHLA-266 [21] = assay: Cytotoxicity against human CHLA-266 cells assessed as change in cell viability at 5 to 20 uM treated for 72 hrs; type: functional, cell-based; settings: dose 5-20 µM
How it was run: as §3

CCn1cc(-c2cccc(C(F)(F)F)c2)c2sc(C(=N)NC3CCS(=O)(=O)CC3)cc2c1=O
Activity (CHLA-266 [1]): 11.7%
IC50 (G-401 [2]): 9.1 µM
IC50 (CHLA-266 [3]): 24.7 µM
Activity (G-401 [4]): Dose-Dependent Effect
Activity (BT-12 [5]): 17.6%
CI (G-401 [6]): 1.2
Activity (BT-12 [7]): Dose-Dependent Effect
IC50 (BT-12 [8]): 0.94 µM
IC50 (BT-12 [9]): 40.9 µM
Activity (CHLA-266 [10]): 89.3%
CI (BT-12 [11]): 96.1
Activity (CHLA-266 [12]): 79.5%
Activity (G-401 [13]): 65.5%
CI (BT-12 [14]): 0.42
IC50 (CHLA-266 [15]): 13.3 µM
IC50 (G-401 [16]): 13.4 µM
Activity (CHLA-266 [17]): 7.7%
IC50 (BT-12 [18]): 8.2 µM
Activity (CHLA-266 [19]): 25%
Activity (G-401 [20]): 7.7%
Activity (CHLA-266 [21]): Active
